# Screening results from PubChem.
# GPR7 antag: human neuropeptides B/W receptor 1 antagonism; 1.1% of 290,000 active; GPR7-expressing cells, fluorescence antagonist assay; P48145; inhibition, % at 4.4 µM; in the data active = inhibition above about 16%, passing the limit was not always enough;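 note: cells stimulated with the agonist NPW; 0% = agonist with vehicle and 100% = vehicle without agonist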
# Target sequence (P48145 whole entry, looked up): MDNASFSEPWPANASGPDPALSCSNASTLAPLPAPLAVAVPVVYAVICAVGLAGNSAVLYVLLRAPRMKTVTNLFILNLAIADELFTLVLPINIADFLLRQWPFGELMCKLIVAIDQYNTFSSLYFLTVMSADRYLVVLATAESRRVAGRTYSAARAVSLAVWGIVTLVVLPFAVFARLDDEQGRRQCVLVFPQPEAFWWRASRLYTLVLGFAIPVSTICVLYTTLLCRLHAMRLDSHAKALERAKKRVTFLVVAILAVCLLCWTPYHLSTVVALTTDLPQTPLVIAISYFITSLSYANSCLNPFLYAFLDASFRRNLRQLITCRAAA
# HCV NS3 hel inh: inhibitors of Hepatitis C virus NS3 helicase | AID 1800 | 0.56% of 290,000 active | inhibition, % at 10.9 µM | NS3 helicase DNA unwinding, Cy5 molecular beacon fluorescence;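 active = inhibition above the mean of all tested compounds plus 3 SD, set per campaign, cut at about 35% in these data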;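 note: 0% = DMSO wells and 100% = thioflavine S control wells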
#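 System: HCV NS3 helicase fragment; control set: DMSO and thioflavine S; technique: Cy5 fluorescence at 0 and 60 min, beacon hairpin quenching; reagent: beacon DNA duplex substrate plus ATP; replicates: singlicate; schedule: 1 h reaction at 25 °C, ATP-initiated; medium: MOPS buffer pH 6.5 with MgCl2, DTT, Tween20, BSA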
# HCV core dimer: HCV core protein dimerization inhibition; TR-FRET GST/Flag-core106 dimerization, 1536-well; inhibition, % at 5 µM; 0.33% of 300,000 active; AID 1899;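 active = inhibition above the mean of all tested compounds plus 3 SD, set per screening campaign, cut at about 45% in these data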
#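 Assay system: tagged HCV core106 pair (GST and Flag); medium: KF-containing HEPES buffer, pH 7.45, DTT, CHAPS, BSA; also added: Eu donor and XL665 acceptor anti-tag antibodies; dosing: 5 µM single dose; timing: compound-protein-antibody incubation 4 h at 22.5 °C; signal: TR-FRET 671 and 617 nm emission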
# p-CIP stab down: compounds decreasing mouse p/CIP protein stability. Q05BA5. F442A p/CIP-EGFP cells, EGFP fluorescence, 16 h. decrease of EGFP signal, % at 10 µM. 0.01% of 290,000 active. AID 1984;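 active = EGFP signal decrease of at least 30% at 10 µM or well 3 SD below plate mean, unless failing retest; inactive = the rest, including hits failing retest or dose response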
# DNA FID counter: counter-screen for HCV NS3 helicase inhibitors: DNA intercalator displacement. DNA fluorescent intercalator displacement, fluorescence. inhibition, % at 7.9 µM. 0.17% of 290,000 active. AID 1845; in the data active = inhibition above about 37%;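 note: 0% = vehicle and 100% = reference compound; higher means more ethidium bromide displaced from hairpin DNA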
# * = called active by the depositor; . = no result shown. The list is not random: actives were taken first. Their share in the collection is about 1.9%.
SMILES,GPR7 antag,HCV NS3 hel inh,HCV core dimer,p-CIP stab down,DNA FID counter
Cc1cc(C)n(C(=O)c2cc([N+](=O)[O-])cc([N+](=O)[O-])c2)n1,-5,-15,-4,-2,1
CCSc1nc2sc3c(c2c2nnc(SCC(=O)NCc4ccco4)n12)CCCC3,-9,14,58*,.,-23
Cc1cccc(NC(=O)CSCC(=O)OCc2ccccn2)c1,.,.,-5,.,.
COc1ccc2c(CC(=O)Nc3ccc(OC)c(NS(=O)(=O)c4ccc(F)cc4)c3)coc2c1,12,-10,68*,-8,-10
CCCC1CCC(c2ccc(OCC)cc2)=CC1=O (configuration not stated),-11,-9,.,-11,-28
Cc1ccc(Nc2nc(N)nc(CN3CCCCCC3)n2)c(C)c1,20*,-12,5,-4,-2
CCOc1ncccc1C(=O)NNC(=O)c1ccc(NS(=O)(=O)c2cccs2)cc1,.,.,5,.,.
C#CCOCCOCCOCCNc1nc(N2CCN(C(=O)[C@H](CCCCN)n3cc([C@@H](N)C(C)CC)nn3)CC2)nc(N2CCN(C(=O)[C@H](CCCCN)n3cc([C@@H](N)CO)nn3)CC2)n1 (some centres not stated),5,-33,8,3,66*
COc1ccc(C(=O)NCCc2nnc3ccc(SCC(=O)Nc4ccccc4)nn23)cc1,-14,-7,1,-5,-31
Cc1cc(C)c(S(=O)(=O)N(CC(=O)N2CCCC2)C2CCCCC2)c(C)c1,16*,-2,14,-4,-36
O=C1CC(N2C(=O)/C(=C/C=C/c3ccccc3)SC2=S)C(=O)N1c1ccccc1 (configuration not stated),-11,10,51*,-8,-8
Nc1cccc2nc3ccccc3cc12,-7,24,-2,-5,45*
COc1ccc(OC)c(NC(=O)C(=O)NNC(=O)C23CC4CC(CC(C4)C2)C3)c1,-4,-3,1,3,-23
Cc1ccc(-c2nnc(-c3ccccc3)o2)cc1,-8,3,6,-3,-6
C#CCSc1nsc(SCC#C)c1C#N,-13,7,63*,7,0
C#CCOCCOCCOCCNc1nc(N2CCN(C(=O)[C@H]([C@@H](C)CC)n3cc([C@@H](N)CC(C)C)nn3)CC2)nc(N2CCN(C(=O)[C@H](CCCCN)n3cc([C@@H](N)C(C)CC)nn3)CC2)n1 (some centres not stated),-16,-70,-9,-5,45*
OC(COc1ccc(CNCCc2ccc(C(F)(F)F)cc2)cc1)CN1CCCCC1 (configuration not stated),7,-64,3,-23,42*
CCN1CCN(Cc2ccc(NC(=O)c3ccc(C)c(NC(=O)c4cccc(-c5cn[nH]c(=O)c5)c4)c3)cc2C(F)(F)F)CC1,-4,-103,2,8,40*
CCCCn1c(=O)[nH]c(=O)c2c1nc(-c1ccc(C#N)cc1)n2C1CCCC1,-18,-3,58*,-24,-14
CCOC(=O)c1cnc(-c2ccccc2)nc1N,-4,1,-4,-6,2
O=C(N/N=C/c1cccnc1)c1ccc([N+](=O)[O-])cc1,2,7,-5,0,2
COc1ccc2[nH]c(C)cc(=O)c2c1,-15,11,-3,1,2
COc1ccc(C(=O)/C=C2/C(=O)Nc3ccccc32)cc1,19,-13,.,-10,3
CSc1nc(-c2cccs2)c(C#N)c(=O)[nH]1,-9,1,10,-5,-5
C#CCOCCOCCOCCNc1nc(N2CCN(C(=O)[C@H](CCCCN)n3cc(C(N)[C@H](C)CC)nn3)CC2)nc(N2CCN(C(=O)[C@H](CCC(=O)O)n3cc(C(N)[C@H](C)CC)nn3)CC2)n1 (some centres not stated),-11,-37,4,-9,30
SMILES,GPR7 antag,HCV NS3 hel inh,HCV core dimer,p-CIP stab down,DNA FID counter
O=[N+]([O-])c1ccccc1/C=C/C=N/n1c(-c2ccc(Cl)cc2)n[nH]c1=S,14,10,83*,-2,-8
CCOc1ccccc1NC(=O)CSc1nc2cc(O)ccc2c(=O)n1-c1ccc(OC)c(OC)c1,22,-12,-2,-13,-31
O=C(CN1CCN(c2cccc(Cl)c2)CC1)NCc1ccccc1,-3,-25,6,-4,-26
COc1ccc2cc3c(N)nn(C(=O)c4cccc([N+](=O)[O-])c4)c3nc2c1,-8,4,58*,2,0
C#CCn1c(=NC(=O)c2sc3ccccc3c2Cl)sc2cc(S(N)(=O)=O)ccc21,-1,4,66*,0,-5
COc1ccc(OC)c(NS(=O)(=O)c2ccc(SC)cc2)c1,5,-7,-8,-6,-8
CCc1ccc(/C=N/NC(=O)c2cc(-c3ccccc3OC)nc3ccccc23)s1,-13,-5,56*,-1,-13
COC(=O)/C(C#N)=C\c1c(OC)[nH]c2ccccc12,-16,-9,-7,6,4
COc1ccc(C(=O)Nc2nnc(Cc3ccccc3)s2)c(OC)c1,6,-5,68*,-8,-21
Cn1ncc(Cl)c1C(=O)NCC1CCCO1 (configuration not stated),-8,11,-13,-3,-6
CC(C)Cc1nn2c(=O)cc(CSCC(=O)Nc3ccccc3F)nc2s1,-9,2,-9,1,-23
NC(=O)NCCc1ccccc1,-2,7,-16,-1,-7
O=C(NCCCCc1ccccc1)c1ccc(F)cc1,.,.,2,.,.
CCN(CC)CCN1C(=O)C(=O)/C(=C(/O)c2ccc(S(=O)(=O)N3CCOCC3)cc2)C1c1ccccc1 (configuration not stated),-8,5,-1,-1,0
CCOC(=O)c1sc(NC(=O)CSc2n[nH]c(-c3ccncc3)n2)c(C#N)c1C,6,5,0,6,-4
COC(=O)c1cc(S(=O)(=O)N2CCCCCC2)cn1C,-12,-11,-3,-4,-15
COc1ccc(C(=O)NCCc2ccc(F)cc2)cc1OC,-7,-5,-2,2,-4
O=C(CSCc1cccc(Cl)c1)OCc1nc2ccsc2c(=O)[nH]1,.,.,-1,.,.
N#CC1(NC(=O)COC(=O)/C=C/c2ccc3ccccc3n2)CCCCC1,-10,4,48*,-14,-21
C#CCOCCOCCOCCNc1nc(N2CCN(C(=O)[C@H](CCC(=O)O)n3cc(C(N)CO)nn3)CC2)nc(N2CCN(C(=O)[C@H](Cc3cc4ccccc4[nH]3)n3cc(C(N)[C@H](C)CC)nn3)CC2)n1 (some centres not stated),-13,-68,-3,-2,18
CC(=O)c1c(C)[nH]c(C(=O)CN2C(=O)NC(C)(c3ccc(C)cc3)C2=O)c1C (configuration not stated),20*,-1,4,19,-17
CC(C)CC(C(=O)Nc1oc(-c2ccccc2)c(-c2ccccc2)c1C#N)N1C(=O)c2ccccc2C1=O (configuration not stated),-12,2,76*,0,-15
Cc1ccc(NC(=S)NCc2ccc(S(N)(=O)=O)cc2)cc1Cl,20*,5,1,-9,-3
